Source: PubChem BioAssay (several laboratories)
Rev-erbA mod – Rev-erb alpha (human) modulation | P20393 | Rev-erbα–FITC-DNA binding, fluorescence polarization, 90 min | activity, % at 10 µM | 370,000 tested, 0.79% active;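 active means activity above about 14%, limit read from the data; passing the limit was not always enough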;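 further: 0% = DMSO wells with 35 nM protein and 100% = DMSO wells with 750 nM protein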
NR2E3 ag-1 – human photoreceptor-specific nuclear receptor agonism; Q9Y5X4; CHO-S Gal4-NCOR/VP16-NR2E3 two-hybrid, luciferase; inhibition of corepressor binding, % at 3.98 µM; 360,000 tested, 0.35% active;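 active means inhibition above the mean of all tested compounds plus 3 SD, cut at about 70% in these data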;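 further: 0% = DMSO with NR2E3 transfected cells and 100% = cells lacking NR2E3 construct; higher means lower luciferase signal from less NR2E3 corepressor binding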
Target sequence (Q9Y5X4 whole entry, looked up, the tested form may be a part): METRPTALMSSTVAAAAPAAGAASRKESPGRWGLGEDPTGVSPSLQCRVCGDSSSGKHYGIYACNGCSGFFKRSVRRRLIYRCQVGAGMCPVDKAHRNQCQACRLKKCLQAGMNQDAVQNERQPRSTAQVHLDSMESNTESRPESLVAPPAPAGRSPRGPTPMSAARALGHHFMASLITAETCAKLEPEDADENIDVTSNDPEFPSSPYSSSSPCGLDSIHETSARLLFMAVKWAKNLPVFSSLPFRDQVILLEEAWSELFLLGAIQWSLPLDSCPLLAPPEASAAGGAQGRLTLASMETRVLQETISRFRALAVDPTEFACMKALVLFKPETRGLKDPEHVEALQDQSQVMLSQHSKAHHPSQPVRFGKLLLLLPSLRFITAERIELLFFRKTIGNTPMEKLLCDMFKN
NR2E3 ag-2 – NR2E3 (human) agonism | Q9Y5X4 | 320,000 tested, 0.12% active | inhibition of corepressor binding, % at 4.78 µM | GST-NR2E3/biotin-RetCOR TR-FRET, 1536-well;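 active means percent inhibition above the cutoff of mean plus 3 SD of all tested compounds, set per screening campaign, cut at about 20% in these data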;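 further: 0% = DMSO wells and 100% = biotin wells as full block of FRET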
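Material: NR2E3–RetCOR corepressor complex / Incubation: Compound–protein incubation for 5 h at 4 °C / Dosing: compound at 4.8 µM, single dose / Detection: time-resolved FRET / Benchmarks: high control biotin, low control 0.6% DMSO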
PG9 binder – PG9 antibody binding by small molecule. TR-FRET gp120-PG9 antibody binding. inhibition, % at 6.7 µM. 360,000 tested, 0.43% active. AID 624416; in the data active means inhibition above about 8.5%
PG9 binder conf – PG9 antibody binding, confirmed; 1,500 tested, 90% active; AID 651571; inhibition, % at 6.7 µM; TR-FRET PG9 antibody binding, biochemical; shares compounds with PG9 binder; in the data active means inhibition above about 9%
PGV04 Ab binding – PGV04 control antibody binding, counter-screen; shares compounds with PG9 binder; TR-FRET PGV04 antibody-gp120 binding, biochemical; inhibition, % at 6.7 µM; 1,500 tested, 95% active; in the data active means inhibition above about 9.5%
* = called active by the depositor; i = inactive; nt = not tested or not shown. The list is not random: actives were taken first. Their share in the collection is about 1.5%.

SMILES	Rev-erbA mod	NR2E3 ag-1	NR2E3 ag-2	PG9 binder	PG9 binder conf	PGV04 Ab binding
COC(=O)c1ccc2ccn(CC(=O)NC3CCCCC3)c2c1	7.8	-18.6	0.7	16.1*	19.6*	31.6*
CCOC(=O)c1cc2sccc2n1CC(=O)Nc1ccc(OC)cc1	6.8	9.2	-0.5	12.4*	16.4*	30.6*
COc1cccc(C(=O)Nc2cc(C(=O)NCc3ccc(C)cc3)ccc2N2CCC3(CC2)CC(c2ccccc2)=NO3)c1	2.1	-55.0	6.9	11.2*	3.7	6.3
COP(=O)(CC(=O)O)C(CC(C)C)NC(=O)OCc1ccccc1 (stereo not given)	3.2	nt	nt	nt	nt	nt
COc1cc(CC(=O)Nc2sc3c(c2C(N)=O)CCCC3)cc(OC)c1OC	14.1	12.6	1.6	9.3*	16.9*	23.3*
CCn1c(=O)cc(OCC(=O)Nc2nc(C)cs2)c2ccccc21	21.5	-14.8	6.0	13.2*	30.4*	48.6*
CCCc1nc2ccccc2c(=O)n1CC(=O)c1ccc(OC)cc1	1.9	7.7	-1.1	10.0*	10.8*	15.1*
CCOC(=O)c1sc2nccc(N(C)C)c2c1N=CNOCc1ccccc1	-1.0	-57.2	6.0	1.0	nt	nt
CCc1c(C)c(C#N)c2nc3ccccc3n2c1N(C)C	2.4	-5.0	-0.1	-0.3	nt	nt
Cc1nnc2c(NCCc3ccccc3)nc3ccccc3n12	18.1	-27.4	3.9	10.8*	49.3*	61.9*
O=C(CSc1nnc(-c2ccccc2)n1-c1ccc(Cl)cc1)NN=Cc1c[nH]c2ccccc12	-1.8	nt	nt	nt	nt	nt
CCOc1ccc(NC(=O)COC(=O)c2ccc3c(c2)OCCO3)cc1	3.9	20.7	1.4	53.9*	48.3*	60.1*
O=C(O)CCCC(=O)N1CCN(c2nc(-c3ccccc3Cl)c3cc(Br)ccc3n2)CC1	-4.2	-30.5	2.1	17.0*	22.8*	33.5*
O=C(Nc1ccccc1)c1ccc(COc2ccccc2)cc1	4.1	-25.6	1.6	13.0*	11.9*	16.1*
Cc1ccc(S(=O)(=O)N(CCc2ccccc2)CC(=O)N2CCOCC2)cc1	-7.1	nt	nt	nt	nt	nt
Cc1ccc(-c2cc(C(=O)NCc3cnn(C)c3)c3cc(Br)ccc3n2)cc1	14.0	-22.4	i	10.8*	7.2	58.1*
Cc1cccnc1NC(=O)c1c(O)c2cccc3c2n(c1=O)CCC3	-1.2	-6.5	3.7	-0.2	nt	nt
Cc1ccc(OCc2ccc(C(=O)Nc3nccs3)o2)cc1	0.5	-93.8	-3.3	13.5*	14.6*	21.1*
COc1ccc(N2C(=O)CC(Cc3ccccc3)C2=O)cc1 (stereo not given)	-1.1	10.7	-2.1	-0.7	nt	nt
O=C(Nc1ccsc1C(=O)NC1CCCCC1)c1ccccc1	15.1	-10.8	-1.2	28.5*	24.9*	31.1*
NC(=O)C1CCN(c2ccc(S(=O)(=O)N3CCC(Cc4ccccc4)CC3)cn2)CC1	1.1	-20.9	1.1	14.3*	24.2*	34.3*
Cc1ccc2c(c1)C1CS(=O)(=O)N(CCc3ccccc3)C(=O)N1C2 (stereo not given)	-2.9	nt	nt	nt	nt	nt
CCOC(=O)c1sc2nccc(N(C)C)c2c1N=CNOCc1c(F)cccc1Cl	1.1	-24.3	7.7	10.4*	17.7*	24.7*
O=C(O)C1CCC(Cn2c(SCc3cc(=O)n4cc(Br)ccc4n3)nc3ccsc3c2=O)CC1 (stereo not given)	8.2	1.6	5.5	21.6*	29.8*	49.6*
CCc1nnc(NC(=O)c2ccc(COc3ccc(C)cc3)o2)s1	1.4	-13.4	-2.5	-1.4	nt	nt
SMILES	Rev-erbA mod	NR2E3 ag-1	NR2E3 ag-2	PG9 binder	PG9 binder conf	PGV04 Ab binding
CC1=CS/C(=C(/C#N)C(=O)NCc2ccco2)N1c1ccccc1	-8.3	-21.0	5.2	3.5	nt	nt
CN(C)CC(=O)N[C@@H]1C[C@@H]2O[C@@H](CO)CC[C@@H]2O[C@@H]1CCc1ccc(-c2ccc(F)cc2)cc1	-6.4	nt	nt	nt	nt	nt
CC(C)c1nc2sc3c(=O)[nH]cnc3c2c2c1CCC2	6.3	6.8	5.2	9.6*	19.6*	26.2*
CSc1nc2c(=O)[nH]cnc2s1	-8.5	nt	nt	1.2	nt	nt
Cc1c(C)n(Cc2ccc(-c3ccccc3C(=O)O)cc2)c2ccc(C(=O)N[C@@H](C)c3ccc([N+](=O)[O-])cc3)cc12	-0.1	nt	nt	nt	nt	nt
CCc1c(C(=O)Nc2cc(C)ccc2OC)[nH]c(C)c1C(C)=O	-1.7	-18.7	1.1	19.9*	18.6*	24.1*
COc1ccc(-c2cc(NC(=O)Cc3c[nH]c4ccccc34)ccc2Nc2cccnc2)c(OC)c1	8.7	nt	nt	-1.7	nt	nt
COc1cc(O)c([C@@H](CC(=O)N2CC(C)CC(C)C2)c2ccc3c(c2)OCO3)c(OC)c1 (stereo not given in full)	4.2	nt	nt	nt	nt	nt
CCCn1c(C)cc(C(=O)COc2ccc(C)nc2[N+](=O)[O-])c1C	-4.8	15.2	-0.6	-3.7	nt	nt
COc1ccc(-c2nc3c(C)cc(Br)cn3c2CC2CCCCC2)cc1OC	3.3	-24.7	nt	13.7*	22.4*	27.4*
O=C(CCCC(=O)OCC(=O)c1cccs1)Nc1ccc(F)cc1	0.6	-16.4	3.5	0.9	nt	nt
COc1ccc(CN(CCN2CCOCC2)C(=O)c2ccc(F)cc2F)cc1OC	4.1	nt	nt	nt	nt	nt
O=C(Nc1ccccc1)c1ccc(N2CCN(c3ccccn3)CC2)c(S(=O)(=O)N2CCOCC2)c1	0.5	4.8	-2.5	0.9	nt	nt
O=S1(=O)c2ccc(Br)cc2OC[C@@H](c2ccccc2)N1Cc1cn(CCC2OCCO2)nn1	-3.6	nt	nt	nt	nt	nt
CCOC(=O)N1CCN(C(=O)CCCCCn2c(=S)[nH]c3cc4c(cc3c2=O)OCO4)CC1	0.5	-28.4	3.7	8.7*	3.0	15.6*
CC(=O)Nc1ccc(C(=O)Nc2nnc(CCc3ccccc3)s2)cc1	12.5	-3.4	0.9	24.7*	15.2*	24.1*
O=C(COc1ccccc1)Nc1ccc(-c2nnc(-c3ccco3)o2)cc1	6.3	-40.5	-1.9	70.2*	54.5*	72.2*
O[C@H](COc1cccc(C(F)(F)F)c1)CN1CCC(C(O)(c2ccccc2)c2ccccc2)CC1	3.4	nt	nt	nt	nt	nt
COCCCNC(=O)C1CCN(S(=O)(=O)c2ccc3[nH]c(=O)oc3c2)CC1	-2.6	nt	nt	nt	nt	nt
COc1cccc(-n2cc(CN(C)Cc3nc(Cc4cccc(F)c4)no3)cn2)c1	-5.8	1.4	2.6	-1.8	nt	nt
CC1Cc2ccccc2N1C(=O)COC(=O)c1ccc(N(C)C)cc1 (stereo not given)	6.2	-13.8	0.8	11.8*	13.1*	15.9*
Cc1cc(C)nc(Nc2cccc(Cl)c2)n1	-8.1	-26.0	nt	-1.4	nt	nt
Cc1nn(C)cc1CN(C)C(=O)c1cc(-c2ccccc2)nc2ccc(Br)cc12	8.5	-4.2	12.5	12.5*	20.5*	26.2*
CC1COCC(C)N1S(=O)(=O)c1ccc2c(c1)CCN2C(=O)C1CCC1 (stereo not given)	-2.4	nt	nt	nt	nt	nt
Cc1cc2n(n1)C(c1cn(-c3ccccc3)nc1C)Nc1c(C)cccc1-2 (stereo not given)	9.7	-4.6	2.7	15.1*	15.3*	22.1*
O=C(NCc1cccnc1)O[C@H]1CC[C@@]23CCCN2C(=O)CCC[C@H]3C1	-1.7	nt	nt	nt	nt	nt
